DDE Tn7 FP inh: disrupts Tn7 cyclic peptide binding to fibrin D-Dimer-E complex | FP displacement of FITC-Tn7 peptide from fibrin DD(E); 0% = median of compound wells per plate | inhibition, % at 8.3 µM | 370,000 compounds, 0.13% hits;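 active = inhibition above the mean of compounds falling within the control limits plus 3 SD of them, cut at about 14% in these data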;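 also: 0% = plate median of compound wells and 100% = 10 µM Aha-Tn7 peptide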
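Assay system: Fibrin-DD(E) protein isolated from polymerized human fibrin clots; read-out basis: percent inhibition; medium: Tris/NaCl/CaCl2 buffer, pH 7.8; signal: FP measurement; incubation: 10 min plus 3 h, room temperature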
MT1-MMP act inh: inhibitors of human MT1-MMP activation; P50281; HT1080 RFP-PRO-GFP cells, GFP/RFP ratio fluorescence, overnight; percent of plate control window, DMSO zero; GFP/RFP ratio change, % at 20 µM; 360,000 compounds, 0.061% hits;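 active = GFP/RFP ratio change of at least 30% with cell ATP level not reduced by more than half and red fluorescence within 50% of control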
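Assay system: HT1080 RFP-PRO-GFP cells | Dosing: 20 µM single dose, 1% DMSO | Incubation: Cells overnight before dosing, compound overnight, 37 °C, 5% CO2 | Evaluation: GFP/RFP fluorescence ratio | Control set: DMSO-only wells and HT1080 RFP-L50D-GFP cell wells as references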
ADAM10 inh: ADAM10 inhibition, QFRET primary screen | recombinant ADAM10, EDANS/DABCYL FRET peptide cleavage, 3 h | O14672 | AID 720582 | 370,000 compounds, 0.62% hits | inhibition, % at 7 µM;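 active = inhibition above a per-campaign cutoff equal to the mean of compounds falling between control-based bounds plus 3 SD, cut at about 20% in these data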;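 also: 0% = DMSO wells while the 100% control is not disclosed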
Target sequence (O14672 214-748 limits assumed): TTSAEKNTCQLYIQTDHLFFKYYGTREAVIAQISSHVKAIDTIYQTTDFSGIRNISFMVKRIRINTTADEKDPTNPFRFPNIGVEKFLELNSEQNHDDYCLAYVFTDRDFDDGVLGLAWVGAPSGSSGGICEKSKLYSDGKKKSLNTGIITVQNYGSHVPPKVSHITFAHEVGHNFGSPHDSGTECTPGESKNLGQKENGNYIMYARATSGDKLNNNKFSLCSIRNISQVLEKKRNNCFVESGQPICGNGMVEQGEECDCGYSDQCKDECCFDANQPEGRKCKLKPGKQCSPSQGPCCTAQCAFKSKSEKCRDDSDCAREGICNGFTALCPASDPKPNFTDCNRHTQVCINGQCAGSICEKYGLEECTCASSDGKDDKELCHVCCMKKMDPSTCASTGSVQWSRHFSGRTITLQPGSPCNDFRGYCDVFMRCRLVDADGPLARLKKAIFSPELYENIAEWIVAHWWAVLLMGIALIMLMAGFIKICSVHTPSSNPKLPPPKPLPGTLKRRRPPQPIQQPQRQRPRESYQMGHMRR
Tn6 DDE FP: inhibitors of Tn6 peptide binding to human fibrin DD(E); inhibition, % at 8.3 µM; Fibrin DD(E) TRITC-Tn6 fluorescence polarization displacement; 370,000 compounds, 0.21% hits;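 active = inhibition above a per-campaign cutoff: mean of compounds within control limits plus 3 SD, cut at about 15% in these data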;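 also: 0% = median of all compound wells on the plate and 100% = blocking peptide control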
ADAM17 inh: inhibits human ADAM17; P78536; recombinant ADAM17, EDANS/DABCYL FRET peptide cleavage; inhibition, % at 6.95 µM; 370,000 compounds, 0.83% hits;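 active = inhibition above the mean of compounds lying between control limits plus 3 SD, set per campaign, cut at about 8.5% in these data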;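 also: 0% = DMSO-only wells as the low control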
ADAM10 confirm: confirmation of inhibitors of human ADAM10. inhibition, % at 6.95 µM. ADAM10 QFRET peptide cleavage, EDANS fluorescence. 2,100 compounds, 1% hits. shares compounds with ADAM10 inh;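 active = inhibition above about 20% chosen separately for each screening run, limit read from the data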;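 also: 0% = DMSO wells and 100% = marimastat wells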
ADAM17 ctr: inhibits human ADAM17 in ADAM10 exosite counter-screen | ADAM17 QFRET peptide cleavage, EDANS fluorescence | inhibition, % at 6.95 µM | shares compounds with ADAM10 inh | 2,100 compounds, 0.5% hits;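 active = mean triplicate inhibition above the solvent-only control wells' mean plus 3 SD, cut at about 12% in these data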;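 also: 0% = DMSO wells and 100% = marimastat wells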
Numbers without * were called inactive; ! = not active in a repeat. A selection: hits, their analogues and other compounds. The true share with any hit is near 1.6%.

What do the screens show for `Cc1ncc(C(O)c2ccc(N(C)C)cc2)n1Cc1ccccc1` (configuration not stated)?
DDE Tn7 FP inh: 5.9; MT1-MMP act inh: 8.9; ADAM10 inh: -14.8; Tn6 DDE FP: 9.4; ADAM17 inh: -3.6

Results for CCOC(=O)C1CCN(C(=O)Cn2cc(C(=O)c3ccco3)c3ccccc32)CC1 ?
DDE Tn7 FP inh: 1.8; MT1-MMP act inh: 1.5; ADAM10 inh: 63.9*; Tn6 DDE FP: 4.3; ADAM17 inh: -4.2; ADAM10 confirm: 4.5; ADAM17 ctr: 2.4

How did CC(Oc1ccccc1Cl)C(=O)N1CCCN(C)CC1 (configuration not stated) do in these assays?
DDE Tn7 FP inh: 5.8; MT1-MMP act inh: -1.9; ADAM10 inh: 3.8; Tn6 DDE FP: 1.8; ADAM17 inh: 0.5

What do the screens show for `COc1cccc(NC(=O)CN(C)C(=O)c2ccccc2OCc2c(C)noc2C)c1`?
DDE Tn7 FP inh: 5.7; MT1-MMP act inh: 1.5; ADAM10 inh: -7.5; Tn6 DDE FP: -1.5; ADAM17 inh: -7.9

Results for CSc1nc(O)c(C(c2cccc([N+](=O)[O-])c2)c2c(O)nc(SC)[nH]c2=O)c(=O)[nH]1 ?
DDE Tn7 FP inh: -5.1; MT1-MMP act inh: 3.1; ADAM10 inh: 81.1*; Tn6 DDE FP: 7.4; ADAM17 inh: -1.5; ADAM10 confirm: -0.9; ADAM17 ctr: -0.5

How did OC(c1ccccc1)(c1ccccc1)C1CCN(CCCOc2ccncc2)CC1 do in these assays?
DDE Tn7 FP inh: 3.0; ADAM10 inh: -2.9; Tn6 DDE FP: -5.1; ADAM17 inh: -1.2

Results for O=C(C(=O)N1CCN(C(=O)C2CCCC2)CC1)c1cccc(C(F)(F)F)c1 ?
DDE Tn7 FP inh: -4.1; ADAM10 inh: 6.2; Tn6 DDE FP: 4.2; ADAM17 inh: 1.7

How did COc1ccc(-c2nnc(SCC(=O)Nc3cccc4ccccc34)n2Cc2ccco2)cc1 do in these assays?
DDE Tn7 FP inh: 1.6; ADAM10 inh: 3.3; Tn6 DDE FP: -8.4; ADAM17 inh: 2.2

How did O=C(COC(=O)Cc1ccc(Cl)cc1)Nc1ccccc1-c1ccccc1 do in these assays?
DDE Tn7 FP inh: -7.0; MT1-MMP act inh: 3.4; ADAM10 inh: 2.5; Tn6 DDE FP: 1.5; ADAM17 inh: 4.5

Results for COC[C@@H]1CCCN1c1ccc2c(c1)O[C@H]1CCN(C1)S2(=O)=O ?
DDE Tn7 FP inh: -12.9; ADAM10 inh: -0.7; Tn6 DDE FP: 6.9; ADAM17 inh: -0.5

What do the screens show for `Cc1ccc2c(c1)/C(=C/c1ccc(F)cc1)C(=O)N2`?
DDE Tn7 FP inh: 3.4; MT1-MMP act inh: -3.5; ADAM10 inh: 21.6*; Tn6 DDE FP: -4.5; ADAM17 inh: 3.2; ADAM10 confirm: 1.4; ADAM17 ctr: 0.3

Results for COc1ccccc1CNC(=O)C/C(C)=N/NC(=O)Cc1ccc(Cl)cc1 ?
DDE Tn7 FP inh: -2.5; MT1-MMP act inh: 3.5; ADAM10 inh: 5.0; Tn6 DDE FP: -5.9; ADAM17 inh: 1.7

Results for O=C1N(CCCO)CCC12CCC(c1ccccc1)CC2 (configuration not stated) ?
DDE Tn7 FP inh: 1.8; ADAM10 inh: 87.8*!; Tn6 DDE FP: 6.4; ADAM17 inh: 3.5; ADAM10 confirm: 0.7; ADAM17 ctr: 0.0

Results for c1ccc2c(c1)ccc1ccccc12 ?
DDE Tn7 FP inh: 0.4; MT1-MMP act inh: 3.5; ADAM10 inh: -4.9; Tn6 DDE FP: 4.1; ADAM17 inh: -1.9

What do the screens show for `CCOC(=O)Nc1nc(-c2ccccc2)c(C(=O)c2ccc(Cl)cc2)s1`?
DDE Tn7 FP inh: -5.0; MT1-MMP act inh: 9.8; ADAM10 inh: 21.1*; Tn6 DDE FP: -7.2; ADAM17 inh: 6.8; ADAM10 confirm: 8.0; ADAM17 ctr: 2.5

How did O=C1N2CCc3ccccc3C2CS(=O)(=O)N1Cc1ccc(F)cc1 (configuration not stated) do in these assays?
DDE Tn7 FP inh: -1.6; ADAM10 inh: 5.9; Tn6 DDE FP: -5.1; ADAM17 inh: -0.3

Results for Cc1ccc(NCC(=O)Nc2cccc(S(=O)(=O)N(C)C)c2)cc1S(=O)(=O)N1CCCCCC1 ?
DDE Tn7 FP inh: 7.2; MT1-MMP act inh: -5.4; ADAM10 inh: 23.8*; Tn6 DDE FP: 0.4; ADAM17 inh: 8.1; ADAM10 confirm: 1.8; ADAM17 ctr: 0.2

Results for COCCCN(C(=O)c1cc2c(s1)CCCCC2)c1c(N)n(Cc2ccccc2)c(=O)[nH]c1=O ?
DDE Tn7 FP inh: 1.1; MT1-MMP act inh: 0.0; ADAM10 inh: 20.4*; Tn6 DDE FP: 4.4; ADAM17 inh: 3.2; ADAM10 confirm: -0.7; ADAM17 ctr: 0.0

Results for Cc1ccc(S(=O)(=O)NC2c3cccc4cccc(c34)C2Sc2n[nH]c(N)n2)cc1 (configuration not stated) ?
DDE Tn7 FP inh: -0.4; MT1-MMP act inh: -2.5; ADAM10 inh: -1.1; Tn6 DDE FP: 0.3; ADAM17 inh: 3.5

What do the screens show for `OC(c1ccccc1)(c1nc(-c2ccc(F)c(Cl)c2)cs1)C(F)(F)F` (configuration not stated)?
DDE Tn7 FP inh: 5.0; MT1-MMP act inh: 2.0; ADAM10 inh: 22.2*; Tn6 DDE FP: -0.5; ADAM17 inh: 7.7; ADAM10 confirm: 9.3; ADAM17 ctr: 2.9

How did COc1cccc(N=NC2C(=O)N(C(N)=S)N=C2C)c1 (configuration not stated) do in these assays?
DDE Tn7 FP inh: 1.9; MT1-MMP act inh: 8.0; ADAM10 inh: 20.7*; Tn6 DDE FP: -6.2; ADAM17 inh: -5.8; ADAM10 confirm: -1.0; ADAM17 ctr: -0.2

How did CC(=O)NC(c1ccc(F)c(F)c1)c1nc(-c2cccc(C(C)C)c2)cs1 (configuration not stated) do in these assays?
DDE Tn7 FP inh: -0.8; MT1-MMP act inh: -4.6; ADAM10 inh: 20.0*; Tn6 DDE FP: -2.8; ADAM17 inh: 7.0; ADAM10 confirm: 3.4; ADAM17 ctr: 1.7

How did CCCCN1CN2Cc3ccc(C)cc3C2CS1(=O)=O (configuration not stated) do in these assays?
DDE Tn7 FP inh: -0.1; ADAM10 inh: -8.8; Tn6 DDE FP: -3.5; ADAM17 inh: -5.1

What do the screens show for `O=C(NCc1ccccc1Cl)O[C@H]1CC[C@@]23CCCN2C(=O)CCC[C@H]3C1`?
DDE Tn7 FP inh: -0.9; ADAM10 inh: 0.6; Tn6 DDE FP: -2.0; ADAM17 inh: -3.0
